Assay outcomes as filed in PubChem.
PfG6PD inh: PfG6PD enzyme inhibitors, primary screen, biochemical, fluorescence intensity, uHTS; PfGluPho enzyme, NADPH resazurin-diaphorase fluorescence; inhibition, % at 20 µM; 0.78% of 350,000 active;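 active = inhibition reaching at least a set limit at 20 µM in the primary screen, cut at about 59% in these data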;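 also: 0% = DMSO wells with substrate and 100% = DMSO wells lacking glucose-6-phosphate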
M18AAP inhibitor: PfM18AAP inhibitors, malaria aminopeptidase, primary screen, biochemical, QFRET, recombinant enzyme. inhibition, % at 7.35 µM. M18 aspartyl aminopeptidase (Plasmodium falciparum 3D7). 1.2% of 290,000 active. H-Glu-NHMec fluorogenic cleavage;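 active = inhibition above the campaign mean inhibition over all tested compounds plus 3 SD, cut at about 28% in these data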;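 also: 0% = plate median of test compound wells and 100% = 2 mM ZnCl2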
Neddyl block: inhibitors of cullin neddylation, primary screen, biochemical, TR-FRET, uHTS, NAE and Ubc12 | NEDD8-conjugating enzyme Ubc12 (Homo sapiens) + NEDD8-activating enzyme E1 regulatory … | inhibition, % at 25 µM | 0.58% of 360,000 active | AID 651699, 2012; in the data active = inhibition above about 36%
HKDC1 inhibitor: HKDC1 hexokinase inhibitors, primary screen, biochemical, fluorescence, uHTS; 0.16% of 340,000 active; Q2TB90; inhibition, % at 20 µM; AID 493160, 2011; recombinant HKDC1, G6PDH/diaphorase resazurin coupled fluorescence;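 active = inhibition above about 35% when tested at 20 µM, limit read from the data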;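 also: plate controls were DMSO wells with enzyme for no effect and DMSO wells lacking enzyme for full effect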
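Assay system – recombinant HKDC1 (HK5) hexokinase enzyme, produced in-house · Input – HKDC1 at 5 µg/mL · Reagent – glucose plus 1 mM ATP as hexokinase substrates · Timing – 90 min reaction incubation at room temperature, dark · Measured by – G6PDH/diaphorase-coupled fluorescence, 1 mM NADP, 100 µM resazurin, 525/613 nm · Benchmarks – DMSO-enzyme wells negative, buffer-substituted wells positive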
Active calls of the source: *; nt = no result shown. Sampled rows, rich in hits. Any-hit rate of the full collection: about 2.2%.

SMILES	PfG6PD inh	M18AAP inhibitor	Neddyl block	HKDC1 inhibitor
COc1ccc(NC(=O)CCC(=O)Nc2nnc(CC(C)C)s2)cc1Cl	8	3	0	-3
Cc1ccc(Nc2nnc(SCC(=O)Nc3cccnc3Cl)s2)cc1C	35	29*	1	-4
COc1ccc(OC)c(-c2csc(NC(=O)COC(=O)c3ccc(NC(=O)CC#N)cc3)n2)c1	-5	nt	-6	0
c1csc(CNc2ncnc3ccc(-c4ccc5c(c4)OCCO5)cc23)c1	0	nt	36*	3
COc1ccc2nc(-c3ccccn3)[nH]c2c1	21	3	43*	-2
C=CCn1c(-c2cccc([N+](=O)[O-])c2)n[nH]c1=S	19	24	-17	-10
Cc1cc(/C=C2\C(=N)N3N=C(S(C)(=O)=O)SC3=NC2=O)c(C)n1Cc1ccccc1	-18	-8	51*	8
CC(C)n1cc(/C=N/Nc2ccc(C(=O)O)cc2)c2ccccc21	-7	15	43*	9
Oc1c(Br)cc2oc3c(c2c1CNCc1ccccc1)CCCC3	-20	31*	-6	9
S=c1[nH]nc(-c2ccccc2Br)n1Cc1ccccc1	15	31*	-9	3
C=CCC(CC(O)COCCC)C(=O)NNC(=S)Nc1ccccc1 (stereo unspecified)	7	30*	16	-2
Cc1occc1C(=O)Nc1sc2c(c1C(N)=O)CCCCC2	33	29*	3	3
N#CCCn1c(-c2nonc2NC(=O)c2ccccc2Cl)nc2ccccc21	-22	6	13	0
CCOC(=O)N1CCN(c2cc(NCCC(=O)O)c3c4c(onc24)-c2ccccc2C3=O)CC1	38	6	-29	37*
COc1cc(/C=N/NC(=O)c2cc(-c3ccco3)nc3ccccc23)cc(OC)c1O	37	12	-6	4
O=C(NNc1nc2ccccc2s1)Nc1ccccc1	19	29*	-46	-13
COc1ccc(-c2ncncc2-c2csc(C)n2)c(O)c1OC	-22	-3	-3	-6
Cc1ccc(NC(=O)CN(CCc2ccccc2)S(C)(=O)=O)cc1	-12	8	-9	0
CCc1cccc(C)c1NC(=O)C1CCN(c2nn3c(=O)cc(C)nc3s2)CC1	-3	0	0	0
Cc1occc1C(=O)N/N=C/C=C/c1ccc(N(C)C)cc1	10	-5	40*	7
COc1ccc(NC(=O)CCN2C(=O)c3ccncc3C2=O)cc1OC	-16	3	-32	-1
CCN1CCN(c2ccc(N3CCN(C(=O)c4ccc(Br)o4)CC3)nn2)CC1	-10	nt	48*	-2
CC(C)c1c(C(=O)N/N=C/c2ccccc2OCc2c(F)cccc2Cl)nnn1-c1nonc1N	5	-2	-3	5
O=C(O)CCN=CC1=C(O)CC(c2ccccc2)CC1=O (stereo unspecified)	-18	-1	2	0
Cc1ccc(/C=N/NC(=O)CCCOc2ccc(Cl)cc2Cl)cc1[N+](=O)[O-]	38	-5	-8	-6
SMILES	PfG6PD inh	M18AAP inhibitor	Neddyl block	HKDC1 inhibitor
O=C(O)c1ccc2c(=O)n3c(nc2c1)/C(=C/c1cccc(Cl)c1Cl)CC3	-24	-4	52*	-13
N#Cc1c(N)n(CCCN2CCOCC2)c2nc3ccccc3nc12	1	0	nt	7
CCOC(=O)c1cc2cc3ccccc3cc2[nH]1	-4	0	41*	-2
CCC1CCCCN1C(=O)Cn1c(=O)oc2ccccc21 (stereo unspecified)	14	29*	1	-2
Cc1ccc(/C=N/Nc2ccnc3cc(Cl)ccc23)c(C)c1	3	3	45*	-3
Cc1ccc2ccc(C(Nc3cccc(C(F)(F)F)c3)c3cccnc3)c(O)c2n1 (stereo unspecified)	10	-6	48*	-16
O=C(Nc1ccc(F)cc1)c1cccnc1NCCc1ccccc1	30	1	22	-5
FC(F)(F)c1ccnc(NCc2ccc(Cl)cc2)n1	4	-6	1	0
O=C(CN1C(=O)/C(=C/c2ccco2)SC1=S)Nc1ccc(C(=O)O)c(O)c1	-14	47*	4	17
COc1ccc(C=Nc2cccnc2N)cc1	9	31*	15	2
CC(Sc1nnc(CN2CCCC2)n1Cc1ccccc1)C(=O)Nc1ccc(F)cc1Cl (stereo unspecified)	8	nt	16	-1
Cc1ccc(S(=O)(=O)N2CCC(C(=O)C3C(=O)CC(C)(C)CC3=O)CC2)cc1	-3	-11	0	-10
COc1cccc(N2CCN(C(=O)c3ccc(Cl)c(NC4=NC5CS(=O)(=O)CC5S4)c3)CC2)c1 (stereo unspecified)	0	-8	-1	-4
O=C(NN=Cc1c(O)ccc2ccccc12)c1ccncc1	-40	nt	-172	-24
COc1cc(NC(=S)Nc2cccc(Cl)c2Cl)c(OC)cc1Cl	11	29*	15	-2
COc1cc(/C=C/C(=O)c2ccc3c(c2)OCO3)cc(Cl)c1O	10	32*	9	6
COc1cc(NC(=O)Cc2ccccc2)c(C(=O)O)cc1OC	28	10	3	-3
CCN(CC)C1CCN(C(=O)CCn2nnnc2CN2CCOCC2)C1 (stereo unspecified)	-1	1	8	4
CC1=CC(=O)C(C(C)C)=CC1=NC(=O)c1ccc(C)cc1	93*	-9	3	9
COc1cccc(C(=O)Nc2nnc(SCC(=O)Nc3ccc(NC(C)=O)cc3)s2)c1	26	-1	20	4
COc1ccccc1-c1nnc2n1N=C(c1ccc(O)c(O)c1)CS2	-38	69*	-9	-1
CC1CCCC(C)N1C(=O)COC(=O)c1ccc(Br)o1 (stereo unspecified)	-1	nt	-6	-6
Cc1ccc(F)c(Cn2cnc3c(cnn3C(C)(C)C)c2=O)c1Cl	10	nt	-16	-6
CC(=O)N/C(N)=N/c1nc(=O)c2ccccc2s1	1	0	-118	5
COC(=O)c1ccccc1C(=O)N(c1ccccc1)c1ccccc1	9	nt	13	-4
SMILES	PfG6PD inh	M18AAP inhibitor	Neddyl block	HKDC1 inhibitor
O=C1C=C(Nc2ccc(O)cc2)C(=O)c2ccccc21	6	-7	-45	18
Cc1cc(C)c(C)c(S(=O)(=O)Nc2ccccc2C(=O)O)c1C	4	-8	47*	4
Cc1ccc(Nc2nnns2)cc1	60*	4	-2	-8
Cc1ccc(S(=O)(=O)N2CCCCC2)cc1NC(=O)CSc1ncccn1	21	nt	-9	-4
O=C(O)CCNC(=S)Nc1cccc(F)c1	-12	-10	1	-4
NC(=O)c1ccc2c(=O)c(O)c(-c3cc(Cl)c(N)c(Cl)c3)[nH]c2c1	-4	51*	nt	-14
CC(C)C(OC(=O)Cn1nnc2ccccc21)C(=O)NC1CCCC1 (stereo unspecified)	1	2	-1	-8
CC(=O)Nc1nnc([N+](=O)[O-])s1	39	nt	-27	nt
